# Bioassay records (PubChem BioAssay)
# A selection: hits, their analogues and other compounds. The true share with any hit is near 2.3%.
# TRPC4 act = opens the mouse TRPC4 cation channel. HEK293 TRPC4beta/mu-opioid, Fluo4 calcium fluorescence; active compounds read high. B-score at 10 µM. 310,000 tested, 0.49% active;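 active = B-score above 5 SD of library B-scores, and initial fluorescence ratio not above library mean plus 5 SD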;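 note: positive B-score marks a calcium rise read as TRPC4 activation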
# Target sequence (Q9QUQ5 whole entry, looked up): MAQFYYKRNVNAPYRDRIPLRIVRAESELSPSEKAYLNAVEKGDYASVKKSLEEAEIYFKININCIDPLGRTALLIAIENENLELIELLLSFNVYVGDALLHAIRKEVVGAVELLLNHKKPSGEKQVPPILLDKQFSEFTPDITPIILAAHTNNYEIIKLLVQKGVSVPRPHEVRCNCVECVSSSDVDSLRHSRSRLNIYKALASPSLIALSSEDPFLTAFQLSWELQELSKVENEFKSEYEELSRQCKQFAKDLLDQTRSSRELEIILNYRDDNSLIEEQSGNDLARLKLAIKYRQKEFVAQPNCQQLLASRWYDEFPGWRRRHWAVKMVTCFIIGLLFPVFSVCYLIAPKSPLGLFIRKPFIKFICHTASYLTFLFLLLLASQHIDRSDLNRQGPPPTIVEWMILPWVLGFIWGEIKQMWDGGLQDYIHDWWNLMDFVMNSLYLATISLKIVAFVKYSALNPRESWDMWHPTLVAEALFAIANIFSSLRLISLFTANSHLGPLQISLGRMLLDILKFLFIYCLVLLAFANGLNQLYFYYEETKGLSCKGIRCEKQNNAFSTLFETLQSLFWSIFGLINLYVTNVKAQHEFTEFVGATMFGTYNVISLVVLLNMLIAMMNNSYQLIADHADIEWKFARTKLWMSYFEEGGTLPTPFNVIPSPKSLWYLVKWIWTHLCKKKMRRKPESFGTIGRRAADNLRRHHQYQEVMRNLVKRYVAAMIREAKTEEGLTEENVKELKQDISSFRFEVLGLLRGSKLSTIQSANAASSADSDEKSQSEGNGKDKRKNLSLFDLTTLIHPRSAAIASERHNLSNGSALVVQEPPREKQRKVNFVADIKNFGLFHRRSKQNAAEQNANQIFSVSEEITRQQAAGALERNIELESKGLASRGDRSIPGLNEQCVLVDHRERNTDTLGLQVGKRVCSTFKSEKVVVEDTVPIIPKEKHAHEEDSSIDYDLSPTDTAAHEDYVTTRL
#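 Test system: HEK293 cells stably co-expressing mouse TRPC4beta and mu-opioid receptor | Schedule: Fluo4 dye loading 45 min at room temperature, 110 s recording | Measured by: Kinetic Fluo4 calcium fluorescence, 5 s baseline at 1 Hz | Evaluation: B score of integrated ratio | Controls: Buffer (low) and maximal DAMGO (high)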
# TRPC4 inh = inhibitors of mouse TRPC4 channel | 300,000 tested, 0.39% active | B-score at 10 µM | AID 2247 | HEK293 TRPC4beta/mu-opioid, DAMGO-evoked Fluo4 calcium flux; active compounds read low | Q9QUQ5;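 active = B-score over 3 SD under the library average, no early fluorescence shift, positive overall ratio signal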
#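 Assay system – HEK293 line stably carrying TRPC4beta and mu-opioid receptor · Doses – single dose · Detection – Fluo4 calcium-dye fluorescence, kinetic read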
# TRPC4 PAM = TRPC4 (mouse) allosteric potentiation | Q9QUQ5 | HEK293 TRPC4beta/mu-opioid, DAMGO EC20, Fluo-4 Ca2+ flux; active compounds read high | B-score at 10 µM | 310,000 tested, 0.42% active;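 active = B-score of calcium response area above 5 SD of library B-scores, with initial fluorescence ratio within 5 SD of library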;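 note: B-score of integrated fluorescence ratio over time as area under calcium response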
# TRPC6 inh = blocks the mouse TRPC6 cation channel | HEK293-TRPC6, membrane potential dye, ACh-evoked depolarization; active compounds read low | B-score at 10 µM | 310,000 tested, 1.1% active;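 active = B-score under library mean minus 3 SD, initial fluorescence not abnormally high, positive integrated signal ratio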;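 note: B-score derived from integrated fluorescence ratio over the kinetic read; more negative B-score means stronger inhibition of depolarization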
# TRPC6 activator = mouse TRPC6 channel activation. Q61143. HEK293-TRPC6 membrane potential dye fluorescence; active compounds read high. B-score at 10 µM. 310,000 tested, 0.13% active;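 active = B-score of the integrated fluorescence ratio above library mean plus 3 SD, and starting fluorescence ratio within library mean plus 5 SD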;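 note: higher score means more depolarization so channel activation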
# The depositor's hits bear a star; i = inactive; . = not tested or not shown.
SMILES,TRPC4 act,TRPC4 inh,TRPC4 PAM,TRPC6 inh,TRPC6 activator
CCN1CCN(Cc2c(C)[nH]c3ccc(OC)cc3c2=O)CC1,i,i,15*,i,i
CSCCNC(=O)c1ccc(OC2CCN(CCc3ccccc3)CC2)cc1,i,-6*,i,i,i
Cc1ccccc1OCCCCCn1ccnc1,61*,i,i,i,i
O=C(COC(=O)CSc1ccc(F)cc1)NNC(=O)c1ccc([N+](=O)[O-])cc1,i,i,i,i,i
N=C1c2ccccc2CN1NC(=O)c1cccc(S(=O)(=O)N2CCCCC2)c1,49*,i,i,i,i
CC(C)OC(=O)CSc1nnc(-c2ccccc2)n1N,i,i,i,i,i
Cc1nc2c3ccccc3nc(NNC(=O)CCC(=O)NCCN3CCN(c4ccccc4)CC3)n2n1,i,i,i,i,i
O=[N+]([O-])c1cccc(-c2nnc(-c3ccccc3)o2)c1,i,i,i,i,i
CCOc1ccccc1N1CCN(C(=O)NCc2ccc(C)cc2)CC1,i,i,i,i,i
COc1ccc(CCN(C)C(=O)c2cc(S(=O)(=O)N3CCCCC3)ccc2Cl)cc1OC,i,-7*,i,i,i
CCN(C(=O)COC(=O)CCC(=O)c1cccs1)c1c(N)n(Cc2ccccc2)c(=O)[nH]c1=O,i,i,i,i,i
O=C(CCCOc1ccccc1)NN1C(=O)NC2(CCCCC2)C1=O,i,i,i,i,i
O=S(=O)(NCC1(N2CCOCC2)CCCCC1)c1ccc(F)c(F)c1F,i,i,i,i,i
Cc1nc2ccccc2c2oc(C(=O)NCCCN3CC(C)CC(C)C3)cc12 (configuration not stated),83*,i,i,i,i
O=C(C[n+]1cc(-c2ccccc2)n2c1CCC2)N1c2ccccc2Sc2ccccc21,i,i,i,-5.5*,i
OCCNCCSc1ccc(Cl)cc1,104*,i,i,i,i
CN(C)c1nc(Nc2ccccc2)nc(N(C)C)n1,i,i,i,i,i
CCCN1C(=O)/C(=C/c2c(N3CCNC(=O)C3CC(=O)OCC)nc3c(C)cccn3c2=O)SC1=S (configuration not stated),i,i,i,i,27*
O=C(COC(=O)c1ccccn1)Nc1nc(-c2ccccc2)cs1,i,-6*,i,i,i
O=C(N/N=C\c1ccccn1)C1COc2cc3ccccc3cc2O1 (configuration not stated),53*,i,i,i,i
Cc1cccc(OCCCOc2cccc3cccnc23)c1C,i,i,11*,i,i
CC(C)c1ccc(NC(=S)N(C)CCc2ccccn2)cc1,107*,i,i,i,i
Cc1nc(N/N=C/c2ccccc2)nc(N(C)c2ccccc2)c1[N+](=O)[O-],i,i,i,i,i
COC(=O)C1=C(C)NC(C)=C(C(=O)OCC2CCCO2)C1c1cccc(Br)c1 (configuration not stated),i,i,i,i,i
CCCCN1/C(=C/c2ccc3ccccc3[n+]2CC)Sc2ccccc21,204*,i,i,i,i
CC(C)Cc1cc(CN2CCC(CO)(Cc3cccc(C(F)(F)F)c3)CC2)[nH]n1,i,i,i,i,i
O=C(c1cccc(COCC(F)(F)C(F)F)c1)N1CCN(c2ccccc2)CC1,i,.,i,i,i
Cc1ccc(NC(=O)c2cccc(S(=O)(=O)N3CCN(C)CC3)c2)cc1F,i,i,i,i,i
